“And” between values parts separate entries of the source, which are not always exact repeats. Equal entries are not always repeated.

Data set [1] is filed under the species Rattus norvegicus. In words: Radioactivity distribution in spleen of normal fischer rat after injection of [18F]-fluoro-2-methyl-2-(methylamino)propanoic acid after 5 min. It is filed as ADME, organism-based. The note with it: in vivo. In outline: (§1)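 Male Fischer 344 rats (200–250 g), fed ad libitum, under intramuscular ketamine:xylazine anesthesia, got ~85 μCi radiotracer in 0.3 mL sterile water by tail-vein catheter. Groups of four were killed at 5, 30, 60 or 120 min. Dissected tissues were weighed and gamma-counted with dose standards. Counts were decay-corrected and given as %ID/g, mean ± standard error. Tissues were compared by one-way ANOVA.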

The species named for data set [2] is Rattus norvegicus. Briefly: Radioactivity distribution in heart of normal fischer rat after injection of [18F]-fluoro-2-methyl-2-(methylamino)propanoic acid after 5 min. Format: ADME, organism-based. The note with it: in vivo. In outline: (§2)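 Normal male Fischer 344 rats (200–250 g), anesthetized with i.m. ketamine:xylazine (1:1), got ~85 μCi of tracer in 0.3 mL sterile water i.v. via tail-vein catheter. Groups of four were killed at 5, 30, 60 or 120 min. Tissues were weighed and gamma-counted against dose standards, and counts were decay-corrected to %ID/g. Results are mean ± standard error (n = 4), compared by one-way ANOVA.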

The species named for data set [3] is Rattus norvegicus. In words: Radioactivity distribution in spleen of normal fischer rat after injection of [18F]-fluoro-2-methyl-2-(methylamino)propanoic acid after 30 min. The settings on record: in vivo, 0.5 h. Format: ADME, organism-based. In outline: as §1
For data set [4], the species on record is Rattus norvegicus. Briefly: Radioactivity distribution in tumor of tumor-bearing fischer rat after injection of [18F]-fluoro-2-methyl-2-(methylamino)propanoic acid after 60 min. The note with it: in vivo, 1 h.
The species entered for data set [5] is Rattus norvegicus. Briefly: Radioactivity distribution in pancreas of normal fischer rat after injection of [18F]-fluoro-2-methyl-2-(methylamino)propanoic acid after 120 min. Format: ADME, organism-based. The note with it: in vivo, 2 h. Put shortly: (§3)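 Male Fischer 344 rats (200–250 g), fed ad libitum, anesthetized with intramuscular ketamine:xylazine (1:1, 0.1 mL/100 g). About 85 μCi tracer in 0.3 mL sterile water was given by tail-vein catheter. Groups of four were killed at 5, 30, 60 or 120 min. Tissues were weighed and gamma-counted against dose standards, decay-corrected, and expressed as %ID/g (mean ± standard error).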

Data set [6] is filed under the species Rattus norvegicus. Briefly: Radioactivity distribution in muscle of normal fischer rat after injection of [18F]-fluoro-2-methyl-2-(methylamino)propanoic acid after 60 min. It is filed as ADME, organism-based, Muscle tissue. The settings on record: in vivo, 1 h. Put shortly:
as §3

The species named for data set [7] is Rattus norvegicus. Briefly: Radioactivity distribution in bone of normal fischer rat after injection of [18F]-fluoro-2-methyl-2-(methylamino)propanoic acid after 60 min. Format: ADME, organism-based, Bone element. The settings on record: in vivo, 1 h. Put shortly: as §2
The species entered for data set [8] is Rattus norvegicus. Briefly: Radioactivity distribution in muscle of normal fischer rat after injection of [18F]-fluoro-2-methyl-2-(methylamino)propanoic acid after 120 min. The note with it: in vivo, 2 h. Format: ADME, organism-based, Muscle tissue. Put shortly:
as §3

The species named for data set [9] is Rattus norvegicus. Briefly: Radioactivity distribution in spleen of normal fischer rat after injection of [18F]-fluoro-2-methyl-2-(methylamino)propanoic acid after 60 min. It is filed as ADME, organism-based. The note with it: in vivo, 1 h. In outline: as §1
For data set [10], the species on record is Rattus norvegicus. Briefly: Radioactivity distribution in kidney of normal fischer rat after injection of [18F]-fluoro-2-methyl-2-(methylamino)propanoic acid after 120 min. It is filed as ADME, organism-based. The settings on record: in vivo, 2 h. Put shortly:
as §2

Data set [11] is filed under the species Rattus norvegicus. Briefly: Radioactivity distribution in muscle of normal fischer rat after injection of [18F]-fluoro-2-methyl-2-(methylamino)propanoic acid after 30 min. The settings on record: in vivo, 0.5 h. Format: ADME, organism-based, Muscle tissue. In outline: as §3
For data set [12], the species on record is Rattus norvegicus. Briefly: Radioactivity distribution in lung of normal fischer rat after injection of [18F]-fluoro-2-methyl-2-(methylamino)propanoic acid after 5 min. Format: ADME, organism-based. The note with it: in vivo. Put shortly:
as §3

Data set [13] is filed under the species Rattus norvegicus. In words: Radioactivity distribution in brain of normal fischer rat after injection of [18F]-fluoro-2-methyl-2-(methylamino)propanoic acid after 120 min. Format: ADME, organism-based. The settings on record: in vivo, 2 h. In outline: as §2
For data set [14], the species on record is Rattus norvegicus. In words: Radioactivity distribution in brain of normal fischer rat after injection of [18F]-fluoro-2-methyl-2-(methylamino)propanoic acid after 30 min. Format: ADME, organism-based. The settings on record: in vivo, 0.5 h. Put shortly: as §2
For data set [15], the species on record is Rattus norvegicus. Briefly: Radioactivity distribution in kidney of normal fischer rat after injection of [18F]-fluoro-2-methyl-2-(methylamino)propanoic acid after 30 min. The settings on record: in vivo, 0.5 h. Format: ADME, organism-based. In outline: as §2
Data set [16] is filed under the species Rattus norvegicus. Briefly: Radioactivity distribution in brain of normal fischer rat after injection of [18F]-fluoro-2-methyl-2-(methylamino)propanoic acid after 5 min. It is filed as ADME, organism-based. The settings on record: in vivo. In outline: as §2
The species entered for data set [17] is Rattus norvegicus. In words: Radioactivity distribution in bone of normal fischer rat after injection of [18F]-fluoro-2-methyl-2-(methylamino)propanoic acid after 30 min. It is filed as ADME, organism-based, Bone element. The settings on record: in vivo, 0.5 h. In outline:
as §2

The species entered for data set [18] is Rattus norvegicus. In words: Radioactivity distribution in kidney of normal fischer rat after injection of [18F]-fluoro-2-methyl-2-(methylamino)propanoic acid after 5 min. It is filed as ADME, organism-based. The note with it: in vivo. Put shortly:
as §2

The species entered for data set [19] is Rattus norvegicus. Briefly: Radioactivity distribution in liver of normal fischer rat after injection of [18F]-fluoro-2-methyl-2-(methylamino)propanoic acid after 5 min. It is filed as ADME, organism-based. The note with it: in vivo. Put shortly: as §3
Data set [20] is filed under the species Rattus norvegicus. In words: Radioactivity distribution in liver of normal fischer rat after injection of [18F]-fluoro-2-methyl-2-(methylamino)propanoic acid after 120 min. It is filed as ADME, organism-based. The settings on record: in vivo, 2 h. Put shortly:
as §3

The species named for data set [21] is Rattus norvegicus. In words: Radioactivity distribution in blood of normal fischer rat after injection of [18F]-fluoro-2-methyl-2-(methylamino)propanoic acid after 30 min. It is filed as ADME, organism-based. The settings on record: in vivo, 0.5 h. In outline:
as §2

Data set [22] is filed under the species Rattus norvegicus. In words: Radioactivity distribution in heart of normal fischer rat after injection of [18F]-fluoro-2-methyl-2-(methylamino)propanoic acid after 60 min. It is filed as ADME, organism-based. The settings on record: in vivo, 1 h. Put shortly:
as §2

The species named for data set [23] is Rattus norvegicus. In words: Radioactivity distribution in spleen of normal fischer rat after injection of [18F]-fluoro-2-methyl-2-(methylamino)propanoic acid after 120 min. Format: ADME, organism-based. The settings on record: in vivo, 2 h. In outline: as §3

On to `CNC(C)(C[18F])C(=O)O.Cl` (stereo not drawn), for which the ID/g in the data set listed under Rattus norvegicus [1] is 0.44% and 0.47%; in the data set filed under Rattus norvegicus [2], 0.22% and 0.34%; in the data set listed under Rattus norvegicus [3], 0.75%; in the data set filed under Rattus norvegicus [4] it was 2.28%; in the data set listed under Rattus norvegicus [5], 2.88% and 1.74%; in the data set filed under Rattus norvegicus [6] it was 0.15% and 0.19%. The ID/g was 0.29% and 0.23% in the data set filed under Rattus norvegicus [7]; 0.13% and 0.16% in the data set listed under Rattus norvegicus [8]; 0.68% and 0.45% in the data set listed under Rattus norvegicus [9]; 1.36% and 1.59% in the data set filed under Rattus norvegicus [10]; 0.16% in the data set filed under Rattus norvegicus [11]; 0.53% and 0.61% in the data set filed under Rattus norvegicus [12]. In addition, the ID/g in the data set listed under Rattus norvegicus [13] was 0.03% and < 0.02%; in the data set listed under Rattus norvegicus [14], 0.04%; in the data set listed under Rattus norvegicus [15] it was 4.6%; in the data set listed under Rattus norvegicus [16], 0.04% and < 0.032%; in the data set filed under Rattus norvegicus [17], 0.32%; in the data set listed under Rattus norvegicus [18] it was 8.12% and 9.33%. The ID/g was 0.79% and 0.94% in the data set filed under Rattus norvegicus [19]; 0.58% and 0.41% in the data set listed under Rattus norvegicus [20]; 0.3% in the data set filed under Rattus norvegicus [21]; 0.2% and 0.25% in the data set filed under Rattus norvegicus [22]; 0.47% and 0.4% in the data set listed under Rattus norvegicus [23].

The values above are taken from ChEMBL document CHEMBL1135739, “Radiolabeled amino acids for tumor imaging with PET: radiosynthesis and biological evaluation of 2-amino-3-[18F]fluoro-2-methylpropanoic acid and 3-[18F]fluoro-2-methyl-2-(methylamino)propanoic acid” (J Med Chem, 2002).
